This note sets out measurements from the EternaBench riboswitch data.

For orientation: apparent Kd means the concentration giving half-maximal binding under the conditions of the assay.

The subject of the data set is MS2 coat protein. Nature of the data set: apparent Kd, MS2 coat protein; higher = weaker binding; RNA-MaP array; FMN 200 µM where present. The method, boiled down:
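Stalled E. coli RNA polymerase transcribed each design on Illumina sequencing-chip clusters. The clusters were titrated with SNAP-549-labelled MS2 coat protein, starting at 0.7 or 1.5 nM and doubling up to 3 µM, first without ligand and then with constant ligand, in 100 mM Tris-HCl pH 7.5, 80 mM KCl, 4 mM MgCl2, BSA, DTT, yeast tRNA and Tween-20. Green signal was normalised to red-channel RNA signal and to the control-cluster median Fmax. The apparent Kd is the median of filtered binding-curve fits made for each cluster.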

The mark [1] stands for this setting: designed as: OFF switch for flavin mononucleotide, no ligand.
Where [2] appears, read: ligand present: flavin mononucleotide, designed as: OFF switch for flavin mononucleotide.
Setting [3] is: designed as: ON switch for flavin mononucleotide, no ligand.
The mark [4] stands for this setting: ligand present: flavin mononucleotide, designed as: ON switch for flavin mononucleotide.

Regarding “CUGUUAUAGGUCCAGAAUUACAACAUGAGGAUCACCCAUGUGCAGGAUAUCGGGUUGAUAGGCGACGAGAAGGGCAUAGUCACG”, the “apparent Kd” value was determined as 76.5 nM under setting [1] and 79.2 nM under setting [2].

“AGUCGGCGAGGAUAUACAUGAGGAUCACCCAUGUGAGAGAUAAAAGUGAGUUAGACAAGUAGAAGGCGCUGACA”: the “apparent Kd” value reads like this: under setting [1], 59.7 nM; under setting [2], 469 nM.

Take “GAAAACGCAGAGGAUAUUUCAGAUCCUAGCUGCAAAGAAGGCUGCACAUGAGGAUCACCCAUGUGGUCCUGAAG”: the “apparent Kd” value turned out to be 65.1 nM under setting [1] and 155 nM under setting [2].

Turning to “GGUGGACAUGAGGAUCACCCAUGUGAGGAUAUCGGCUGGCUAGUGGCUGACGGCUGCUCGAGAAGGCGCAUUGU”, the “apparent Kd” value under setting [1] turned out to be 78.3 nM and the “apparent Kd” value under setting [2] turned out to be 107 nM.

For “AAGGGCUGAGGAUAUGCGCGGGCAAGAUCCUCAAUCCCAAAACAUGAGGAUCACCCAUGUAGAAGGCAGAAAUA”, the “apparent Kd” value by setting is: under setting [1], 33.2 nM; under setting [2], 24.2 nM.

Take “UUUUAAUAAUAGAAGGAGCACUACAUGAGGAUCACCCAUGUGUUAGUAGUUAGGAUAUAUAAUAACAUGAGGAUCACCCAUGUA”: the “apparent Kd” value runs as follows: under setting [3], 83.6 nM; under setting [4], 40.7 nM.

With “UCUUAGUCAGGAUAUACAUGAGGAUCACCCAUGUAAAAUUUUAAUUUAAUUUUAAGGUGUAGAAGGGACCAUUU”, the “apparent Kd” value reads like this: under setting [1], 30.6 nM; under setting [2], 26.2 nM.

Turning to “UUUUUUGUAGUGAGGAUAUCGUUGUGGAUGUGGAUCGAGAAGGCACAUGAGGAUCACCCAUGUUAGUUGUGGUU”, the “apparent Kd” value reads like this: under setting [1], 155 nM; under setting [2], 216 nM.

Consider “GUUUGGGCAGGAUAUACAUGAGGAUCACCCAUGUGUUUUUUGUGUGUUUUGUUAUCGUGUAGAAGGGUUCGGGC”, for which the “apparent Kd” value reads like this: under setting [1], 68.5 nM; under setting [2], 147 nM.

Consider “GGAUGACAAAGUCAUCCAUAACGAACAUGAGGAUCACCCAUGUAGGAUAUGCUACUCAAAGAGUAGCAGAAGGACAUGUGUCUU”, for which the “apparent Kd” value is 33.9 nM under setting [1] and 158 nM under setting [2].

As for “GAGUAGAAGUUAGGAUAUUGGAUAGGGACGGAAUAAGAAGGAGCAAGACAUGAGGAUCACCCAUGUGUAGAAGAAGAGAUCCUC”, the “apparent Kd” value came to 448 nM under setting [1] and 168 nM under setting [2].

For the sequence “AUACAUGAGGAUCACCCAUGUUACAUGGCCUUGAUAGAUCGUAGAAGGAUGUUAUUAUUAAUUUCAUAGGAUAUACUAUUUAGU”, the “apparent Kd” value was determined as 95.1 nM under setting [1] and 72.9 nM under setting [2].

On to “CAUUAUUAUCGAGGAUAUCCUAUUGAAAUUCUGGGAGAAGGCGGACUCAACAUGAGGAUCACCCAUGUGAGACGGGUGCUAGGG”, for which the “apparent Kd” value runs as follows: under setting [1], 26.8 nM; under setting [2], 25.2 nM.

As for “AAAUGAUGAGGAUAUACAUGAGGAUCACCCAUGUGUAAAAAUAAAUACACAAAAGAAAGUAGAAGGCAUCAAAA”, the “apparent Kd” value runs as follows: under setting [1], 31.6 nM; under setting [2], 124 nM.

As to “CAGUACUGAGGAUAUACAUGAGGAUCACCCAUGUGCUCGAAGUAGGAUACUACUAUUAGUAGAAGGCAGUACUG”, the “apparent Kd” value was found to be 16.1 nM under setting [1] and 76.8 nM under setting [2].

Take “GCGCGCGCAGGAUAUACAAUGGGCCCGGGAAACCGGGCCCUACAUGAGGAUCACCCAUGUAGAAGGGUGUGUGU”: the “apparent Kd” value is, setting by setting: under setting [1], 606 nM; under setting [2], 468 nM.

In the case of “GUAGCUAUCGGAGGAUAUUCAUUAAACAUGAGGAUCACCCAUGUUAAAUUGGGAGAAGGCCGAUAGCUACAAGAGCGAAAGCUC”, the “apparent Kd” value reads like this: under setting [3], 7.16 nM; under setting [4], 5.45 nM.

For the sequence “AUUUUGCGAGGAUAUACAUGAGGAUCACCCAUGUACGCUCAGCAGGGUGAAGGCUCUUGUAGAAGGCGUUCUGA”, the “apparent Kd” value came to 88.2 nM under setting [1] and 45.8 nM under setting [2].

Regarding “AAAACAUGAGGAUCACCCAUGUAAAGAACGGUUAAUAGAUCUGAGGAUAUACUAGAAUUUAGGUAGUAGAAGGCAGUGGGUACA”, the “apparent Kd” value is, setting by setting: under setting [3], 35 nM; under setting [4], 26.2 nM.

Consider “GCCGGGUAGGCAGGAUAUCCUCGCGCAAACACAUGAGGAUCACCCAUGUACACAAAACGUGAUAUGGAGAAGGGCUGACCCGCA”, for which the “apparent Kd” value came out at 33.9 nM under setting [3] and 5.84 nM under setting [4].

As for “CGACUGUGAGGAUAUGGUGAGUAGUGCCUGAGCGCUGCUCACCAGAAGGCACAUGAGGAUCACCCAUGUAUGAC”, the “apparent Kd” value runs as follows: under setting [1], 110 nM; under setting [2], 214 nM.

In the case of “AGCUCGCGAAGAGGAUAUACAGCGGCGACCUAUCAUGAUGAGCGGGUUACAUGAGGAUCACCCAUGUAGAAGGCUUCCCGACUC”, the “apparent Kd” value by setting is: under setting [1], 17.9 nM; under setting [2], 52.2 nM.

Turning to “GUGGUGCAUAUACGUGGAUGUACAUGAGGAUCACCCAUGUAAGAGGAUAUGCGGAUACUAGCUCAGCAGAAGGCUUACAACUGA”, the “apparent Kd” value runs as follows: under setting [1], 11.3 nM; under setting [2], 41 nM.

Turning to “CGGGAGAGAGGAUAUGGUGGACAUCACAUGAGGAUCACCCAUGUCUCGAGUGCUCCGUCACCAGAAGGCUCCGUUU”, the “apparent Kd” value by setting is: under setting [1], 109 nM; under setting [2], 78.7 nM.

For the sequence “UUUAUGUAAGAGAAGGAGGACUUCAUGAGGAUCACCCAUGUGUUAGUACUUAGGAUAUUUGACAACAUGAGGAUCACCCAUGUC”, the “apparent Kd” value is, setting by setting: under setting [3], 59.9 nM; under setting [4], 58.4 nM.

On to “UGCGUUAAGCCCUUAAGUCGUCAACAUGAGGAUCACCCAUGUAGAAGGCAGCGGACGCGGCCGGCUGAGGAUAUACAUGUAGGU”, for which the “apparent Kd” value by setting is: under setting [1], 13.3 nM; under setting [2], 16.8 nM.

Regarding “UUUAUGUGAGGAUAUCAGUAGUAAAAAAAUAAAAUUACUACUGAGAAGGCACAUGAGGAUCACCCAUGUACUUC”, the “apparent Kd” value came out at 40.2 nM under setting [1] and 30.5 nM under setting [2].

On to “AAAAAACAUGAGGAUCACCCAUGUGAGGAUAUCCUGGUUGAAAAAAAAAAAACAACCAGGAGAAGGCACAAAAA”, for which the “apparent Kd” value runs as follows: under setting [1], 88.4 nM; under setting [2], 132 nM.

For the sequence “GCUAAUAUUUUGUUAAAUGUAUUUUGAGAAGGCAUACACAUGAGGAUCACCCAUGUAAUUUGUAAUGAGGAUAUCAUGAUGUGC”, the “apparent Kd” value is 115 nM under setting [3] and 31.5 nM under setting [4].

On to “AGCCAAAUAGGAUAUGCCCGGGAUAACAUGAGGAUCACCCAUGUGACCGAUUCAUGUCCUGCAGAAGGAUUUGGGA”, for which the “apparent Kd” value under setting [1] was determined as 13.2 nM and the “apparent Kd” value under setting [2] is 24.4 nM.

With “AACGCGUCAGGAUAUAGCGUAACUUAGGUAGUACGACCAUACUAGAAGGGACAUGAGGAUCACCCAUGUGGGUA”, the “apparent Kd” value runs as follows: under setting [1], 232 nM; under setting [2], 112 nM.

As to “CGCAAUGAUAGAGGAUAUGUUUUACAUGAGGAUCACCCAUGUGUACAUGGAUUAAUAUAUAAGUAACAGAAGGCUAUUCAUGCG”, the “apparent Kd” value by setting is: under setting [1], 16.7 nM; under setting [2], 15.2 nM.

Turning to “UUAUUAUAUGAAGGAUAUACUUAACAUGAGGAUCACCCAUGUGGUGUUGUGAGUGAGUGAGUUUAGUAGAAGGUCAAUUCUUUU”, the “apparent Kd” value was determined as 425 nM under setting [1] and 623 nM under setting [2].

On to “GGAGUACAUGAGGAUCACCCAUGUUGGAACAAAGUAGGAUAUGUACAAUAUUAAAUAAAAACAGAAGGACUAAGAA”, for which the “apparent Kd” value is 47.4 nM under setting [3] and 30.8 nM under setting [4].

Take “GCCGUGUUAGGAUAUUAAAGACCUGCGCCGAGCGCAGGAAGUAAGAAGGAACAUGAGGAUCACCCAUGUGUCCG”: the “apparent Kd” value under setting [1] turned out to be 18.1 nM and the “apparent Kd” value under setting [2] was 16.1 nM.

Turning to “UUAGCAACAUGAGGAUCACCCAUGUAGGAUAUCGCUAUUGUAAUCAUGAAACAUGAUUACAAUAGCGAGAAGGACAUAUGCUAA”, the “apparent Kd” value came to 6.42 nM under setting [1] and 9.48 nM under setting [2].

With “AAACAGGAAGGAUAUACAUUAUCGGAUCUUCUGGCAAUGCCACAUGAGGAUCACCCAUGUAGAAGGUCCAAAUU”, the “apparent Kd” value runs as follows: under setting [1], 13.6 nM; under setting [2], 22.9 nM.

Turning to “AUACCACGAGGAUAUCGUCUAUAUUACAUGAGGAUCACCCAUGUUAUAUUUGUAAUGUUUCGAGAAGGCGUGUUUU”, the “apparent Kd” value runs as follows: under setting [1], 15.3 nM; under setting [2], 13.3 nM.

“UAUAUAAUAAGAGCUGGACUUCAAACAUGAGGAUCACCCAUGUAGGAUAUCAGCACGAUAAGUGCUGAGAAGGACAACCAGCUC”: the “apparent Kd” value runs as follows: under setting [1], 16.5 nM; under setting [2], 16.8 nM.

In the case of “UGGUACAUGGGAGGAUAUCCUCAUGAGACAUGAGGAUCACCCAUGUAUUAUAAGCCGAAAGGCAAGGAGAAGGCCCAUGUACCU”, the “apparent Kd” value reads like this: under setting [3], 90.2 nM; under setting [4], 19.5 nM.

In the case of “ACUCGACAUGAGGAUCACCCAUGUGAGGAUAUGGCCUGUUUGGCGUGUGCUGGCUCUGUCAGAAGGCGCGUGGG”, the “apparent Kd” value was 41.7 nM under setting [1] and 89.3 nM under setting [2].

Take “GAGUGGAAGGCCGCUACAUGAGGAUCACCCAUGUGCUAAGCACAGGAUAUCGCGCGGGCCCGGCGCGAGAAGGGUGACGGCCUU”: the “apparent Kd” value reads like this: under setting [3], 1010 nM; under setting [4], 272 nM.

Turning to “UUAUUUAUGUAAGGAUAUCGAUUAUAUACACAUCCGACAUGAGGAUCACCCAUGUUUUAUUUUUUCGAGAAGGUACAUUGUCGG”, the “apparent Kd” value reads like this: under setting [3], 76.5 nM; under setting [4], 74.7 nM.

For “AAUAACAGAGGAUAUACUGUUUUAUGUGUUUGUUAUUUUGAACAUGAGGAUCACCCAUGUAGAAGGCUGAAUGA”, the “apparent Kd” value by setting is: under setting [1], 28.9 nM; under setting [2], 29.7 nM.

In the case of “GCACGGUAAGUGAGGAUAUACCUCUGGAUACAGAGGUAGAAGGCACAUGAGGAUCACCCAUGUCCAAGCCGUGC”, the “apparent Kd” value is, setting by setting: under setting [1], 23.7 nM; under setting [2], 103 nM.

With “AGACCGCUACGCCGGUUUCACGCACAGGAUAUGCGGUUACAUGAGGAUCACCCAUGUGGCCAUGUGCAGAAGGGUGGUUCGUGC”, the “apparent Kd” value under setting [3] was determined as 21.2 nM and the “apparent Kd” value under setting [4] turned out to be 14.9 nM.

Consider “AAAUAAAUGACUCAGGAUAUAUCAUAGAAUACAUGAGGAUCACCCAUGUUUUAAUAACAUGUUUGGUAGAAGGGAGUCAAUAAAU”, for which the “apparent Kd” value was determined as 80.4 nM under setting [3] and 29.3 nM under setting [4].

Turning to “GGGCCCGGUGUGAGGAUAUGCCCGGGUAAAUUUGGGCAGAAGGCACAUGAGGAUCACCCAUGUAAGCCGGGUUU”, the “apparent Kd” value turned out to be 14.8 nM under setting [1] and 12.9 nM under setting [2].
